Structures are written as SMILES. Active and inactive are the calls of the source. The calls are words filed in the database; no cut-off is given here. Some results are limits rather than exact numbers.

One test relates to KB. Briefly: Cytotoxicity against human KB cells up to 10 uM. The format is functional, cell-based.
The next test concerns the target Bcl-xL/BAK (Homo sapiens, UniProt Q07817). The test is described as follows: Inhibition of His-tagged Bcl-xL (unknown origin)/5-carboxyfluorescein-labeled Bak (unknown origin) protein protein interaction after 1 hr by fluorescence polarization assay. The procedure, abridged: (§1)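 Competition FP assay displacing a fluorescent-tagged BH3-domain probe (Bak peptide for Bcl-xL, Bid peptide for Mcl-1). Run in triplicate, with reference BH3-mimetic positive controls.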
In general terms: Fluorescence polarisation rises when a labelled molecule tumbles more slowly, as on binding a larger partner.

For a further test, the system named is HUVEC (Homo sapiens). The test is described as follows: Cytotoxicity against HUVEC cells up to 10 uM.
The target in test [1] is Induced myeloid leukemia cell differentiation protein Mcl-1/BH3-interacting domain death agonist (Homo sapiens, UniProt Q07820). Briefly: Inhibition of His-tagged MCL1 (unknown origin)/5-carboxyfluorescein-labeled Bid (unknown origin) protein protein interaction after 1 hr by fluorescence polarization assay. The procedure, abridged: as §1
Induced myeloid leukemia cell differentiation protein Mcl-1/BH3-interacting domain death agonist, sequence (Q07820 whole entry, the tested form may be a part): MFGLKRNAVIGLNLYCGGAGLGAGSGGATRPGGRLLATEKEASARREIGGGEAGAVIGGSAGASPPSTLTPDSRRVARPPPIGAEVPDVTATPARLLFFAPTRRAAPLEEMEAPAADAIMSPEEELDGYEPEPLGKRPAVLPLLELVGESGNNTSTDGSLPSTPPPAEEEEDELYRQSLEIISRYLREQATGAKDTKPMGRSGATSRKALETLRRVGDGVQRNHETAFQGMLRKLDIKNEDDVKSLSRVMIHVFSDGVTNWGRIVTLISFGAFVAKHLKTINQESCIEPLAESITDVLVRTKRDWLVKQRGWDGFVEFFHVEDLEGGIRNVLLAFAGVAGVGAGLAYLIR
Induced myeloid leukemia cell differentiation protein Mcl-1/BH3-interacting domain death agonist, sequence (P55957 whole entry, further chain, the tested form may be a part): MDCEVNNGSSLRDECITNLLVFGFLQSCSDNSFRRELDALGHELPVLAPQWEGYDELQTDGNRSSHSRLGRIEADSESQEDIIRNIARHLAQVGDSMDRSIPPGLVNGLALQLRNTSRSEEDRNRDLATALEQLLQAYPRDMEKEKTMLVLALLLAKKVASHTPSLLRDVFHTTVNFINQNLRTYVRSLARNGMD

Bcl-xL/BAK, sequence (Q07817 whole entry): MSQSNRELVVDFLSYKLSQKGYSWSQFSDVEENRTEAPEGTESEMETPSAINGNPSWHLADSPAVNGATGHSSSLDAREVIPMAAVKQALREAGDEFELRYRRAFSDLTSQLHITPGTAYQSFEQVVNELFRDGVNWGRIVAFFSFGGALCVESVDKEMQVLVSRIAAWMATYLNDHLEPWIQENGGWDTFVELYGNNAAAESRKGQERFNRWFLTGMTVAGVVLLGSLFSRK
Bcl-xL/BAK, sequence (Q16611 whole entry, further chain): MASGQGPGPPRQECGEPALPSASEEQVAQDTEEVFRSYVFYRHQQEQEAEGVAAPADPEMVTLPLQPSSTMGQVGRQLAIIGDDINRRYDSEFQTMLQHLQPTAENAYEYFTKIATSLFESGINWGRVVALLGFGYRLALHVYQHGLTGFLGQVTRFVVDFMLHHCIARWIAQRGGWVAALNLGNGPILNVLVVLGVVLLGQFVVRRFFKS

As a reminder, the Ki is the dissociation constant of the complex between target and ligand, obtained from inhibition or displacement. Higher therefore signals lower affinity. Turning to `COC1=C(O)C(=O)/C(=C(\O)[C@H]2CC=C(CCC=C(C)C)C[C@@H]2c2ccccc2)C(=O)C1=O`, the result in the test on KB and with HUVEC (Homo sapiens) was inactive. Besides, the results for the Ki (at Bcl-xL/BAK; in test [1]) were > 23 µM and 7.4 µM, respectively.

As to `COC1=C(OC)C(=O)C2=C(O[C@@H](c3ccccc3)CC2=O)C1=O`, the result in the test on KB and in the test with HUVEC (Homo sapiens) was inactive. The Ki on Bcl-xL/BAK is > 23 µM; in test [1] it was > 33 µM.

Regarding `COC1=C(O)C(=O)/C(=C(\O)[C@@H]2CC=C(CCC=C(C)C)C[C@H]2c2ccccc2)C(=O)C1=O`, the outcome with KB and with HUVEC (Homo sapiens) was inactive. Further, the values for the Ki (on Bcl-xL/BAK; in test [1]) were 4.8 µM and 2.4 µM, respectively.

In turn, `CC(C)=CCC[C@H](C)[C@@H]1C=C[C@]2(C(=O)O)[C@@H](CC(C)=C[C@H]2/C=C(\C)C2CCC(C(=O)O)CC2)C1` (some centres not stated) returned a Ki on Bcl-xL/BAK of 2.6 µM.

Take `COc1c(O)c2c(c(O)c1OC)C(=O)C[C@H](c1ccccc1)O2`: the result with KB and with HUVEC (Homo sapiens) was inactive. In addition, the Ki is > 23 µM at Bcl-xL/BAK and > 33 µM in test [1].

On to `COC1=C(O)C(=O)/C(=C(\O)C2CC=C(CCC=C(C)C)CC2c2ccccc2)C(=O)C1=O` (racemic), for which the outcome in the test on KB and in the test with HUVEC (Homo sapiens) was inactive. Moreover, the inhibitory constant (Ki) on Bcl-xL/BAK stood at 17.5 µM; in test [1], 3.1 µM.

For `CC(C)=CCCC1=CCC(C(=O)O)C(c2ccccc2)C1` (racemic), the outcome with KB and in the test on HUVEC (Homo sapiens) was inactive. Moreover, the Ki on Bcl-xL/BAK is > 23 µM; in test [1] it was > 33 µM.

In the case of `CC(=O)C1CC=C(CCC=C(C)C)CC1c1ccccc1` (racemic), the result in the test with KB and with HUVEC (Homo sapiens) was inactive. In addition, the Ki was > 23 µM on Bcl-xL/BAK and > 33 µM in test [1].

Turning to `CC(=O)C1CC(CCC=C(C)C)=CCC1c1ccccc1` (racemic), the outcome with KB and in the test on HUVEC (Homo sapiens) was inactive. Further, the figures for the Ki (on Bcl-xL/BAK; in test [1]) were > 23 µM and > 33 µM, respectively.

As for `COc1cc(/C=C/c2ccccc2)oc(=O)c1` [DESMETHOXYYANGONIN], the result in the test with KB and in the test on HUVEC (Homo sapiens) was inactive. For the same compound, the inhibitory constant (Ki) was > 23 µM at Bcl-xL/BAK and > 33 µM in test [1].

The record behind these values is ChEMBL document CHEMBL4130571, “(+)- and (-)-Ecarlottones, Uncommon Chalconoids from Fissistigma latifolium with Pro-Apoptotic Activity” (J Nat Prod, 2017).
